Source: PubChem (several laboratories)
The list is not random: actives were taken first. Their share in the collection is about 2.8%.
NPY Y2 blocker – antagonists of human neuropeptide Y receptor Y2. NPY-Y2 expressing cells, antagonist mode. inhibition, % at 2.7 µM. P49146. hit rate 0.99% among 140,000; in the data active = inhibition above about 17%;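 note: 0% = vehicle with agonist challenge and 100% = reference antagonist with challenge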
NPY2 pot ag – potentiators or agonists of human neuropeptide Y receptor Y2; P49146; activation, % at 3.6 µM; cells expressing NPY-Y2, potentiator/agonist read-out; hit rate 0.45% among 220,000; in the data active = activation above about 27%;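 note: cells stimulated with NPY near EC25 plus isoproterenol at EC100; 0% = vehicle plus submaximal agonist and 100% = vehicle plus saturating agonist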
EP2 mod – modulators of human EP2 prostaglandin E2 receptor; hit rate 0.83% among 260,000; AID 940; EP2-expressing cells, cAMP HTRF FRET, PGE2 co-stimulation; induction, % at 25 µM;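 active = compounds whose cAMP rise, as percent of the full-agonist control response, exceeds 60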;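 note: rat C6 glioma line stably carrying human EP2 under a CMV promoter; the protocol text gives 20 µM as final concentration; 100% = response of wells given 1 µM PGE2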
Target sequence (P43116 whole entry, looked up): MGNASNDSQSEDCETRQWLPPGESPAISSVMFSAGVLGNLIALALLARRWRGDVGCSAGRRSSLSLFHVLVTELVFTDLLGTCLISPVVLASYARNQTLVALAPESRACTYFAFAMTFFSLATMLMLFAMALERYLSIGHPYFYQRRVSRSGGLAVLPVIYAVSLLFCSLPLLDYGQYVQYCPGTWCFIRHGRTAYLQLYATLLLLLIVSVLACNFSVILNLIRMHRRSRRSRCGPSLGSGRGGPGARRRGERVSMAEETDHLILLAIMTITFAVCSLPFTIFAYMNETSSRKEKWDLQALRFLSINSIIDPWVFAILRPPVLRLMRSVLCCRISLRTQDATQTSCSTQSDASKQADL
NPY Y1 blocker – antagonists of human neuropeptide Y receptor Y1; P25929; HEK293-CNG Y1 cells, membrane potential fluorescence; NPY at EC95, then isoproterenol; inhibition, % at 3.6 µM; hit rate 1% among 200,000; AID 1040;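 active = inhibition above the campaign mean inhibition of all tested compounds plus 3 SD, cut at about 20% in these data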;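 note: 0% = DMSO wells given NPY plus isoproterenol and 100% = isoproterenol alone without NPY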
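Material: HEK293 cells co-expressing NPY Y1 receptor and cyclic-nucleotide gated channel. Timing: compound incubation 1 h at room temperature, readout 45 min post-stimulation. Signal: fluorescence, membrane potential probe.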
PGE2 EP2 inh – blocks the human prostaglandin E2 receptor EP2; P43116; C6 glioma cells expressing human EP2, cAMP TR-FRET; cells stimulated with saturating PGE2; inhibition, % at 25 µM; hit rate 0.52% among 260,000;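 active = percent inhibition above 40 after rounding to a whole number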;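 note: rat C6 glioma host cells with rolipram phosphodiesterase inhibitor present; the protocol text gives 20 µM as final concentration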
NPY1 pot ag – potentiates or activates human NPY-Y1 receptor; P25929; hit rate 0.37% among 220,000; activation, % at 3.6 µM; NPY-Y1 expressing cells, potentiator/agonist activation; AID 1304; in the data active = activation above about 33%, passing the limit was not always enough;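 note: cells stimulated with NPY at EC10 then isoproterenol at EC100; 0% = low agonist plus stimulus and 100% = saturating agonist plus stimulus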
Starred values were filed as active, the others as inactive.

How did O=c1[nH]c(CSc2ccc(Cl)cc2)nc2ccccc12 do in these assays?
EP2 mod: 5; PGE2 EP2 inh: 7

Results for CC(O)CN1C(=O)C(CC(=O)Nc2ccc(Cl)cc2)SC1=Nc1ccccc1 (configuration not stated) ?
NPY Y2 blocker: -2; NPY2 pot ag: 19; EP2 mod: -23; NPY Y1 blocker: -5; PGE2 EP2 inh: 7; NPY1 pot ag: 11

How did O=C(NC1CCCCC1)C1CC(=O)N(c2ccc(Cl)cc2)C1 (configuration not stated) do in these assays?
NPY Y2 blocker: 1; NPY2 pot ag: -6; EP2 mod: 5; NPY Y1 blocker: -1; PGE2 EP2 inh: 5; NPY1 pot ag: -8

Results for CCOC(=O)NC(NC(=S)Nc1ccc(OCC)cc1)C(Cl)(Cl)Cl (configuration not stated) ?
NPY Y2 blocker: -2; NPY2 pot ag: -1; EP2 mod: 1; NPY Y1 blocker: 11; PGE2 EP2 inh: 4; NPY1 pot ag: 25

How did O=C1C(NS(=O)(=O)c2cccs2)=C(N2CCN(Cc3ccccc3)CC2)C(=O)c2ccccc21 do in these assays?
NPY2 pot ag: 40*; EP2 mod: -43; PGE2 EP2 inh: 5; NPY1 pot ag: 60*

How did COc1ccc(S(N)(=O)=O)cc1C(=O)NCCCN1CCN(c2ccc(C)cc2)CC1 do in these assays?
NPY Y2 blocker: 0; NPY2 pot ag: -20; EP2 mod: 25; NPY Y1 blocker: -4; PGE2 EP2 inh: 26; NPY1 pot ag: 25

Results for Cc1ccc(NC(=O)CSc2nnc3c4c(C)c(C)sc4nc(C(C)C)n23)cc1 ?
EP2 mod: 18; PGE2 EP2 inh: 17

Results for N[C@@H](CCC(=O)N[C@@H](CCSC(CC(=O)O)C(=O)O)C(=O)NCC(=O)O)C(=O)O (some centres not stated) ?
EP2 mod: 12; PGE2 EP2 inh: 11

What do the screens show for `COc1ccccc1NC(=O)c1cc2cc(Br)ccc2cc1O`?
NPY2 pot ag: 86*; EP2 mod: -34; PGE2 EP2 inh: 22; NPY1 pot ag: 96*

How did Cc1c2cccc(Sc3ccccc3)c2c2c3c(cccc13)[S+](c1ccccc1)C2 (configuration not stated) do in these assays?
EP2 mod: 25; PGE2 EP2 inh: 42*

How did CN1CCN(CN2C(=O)[C@H]3[C@H]4C=C[C@@H]([C@@H]3C2=O)[C@H]2[C@@H]3C(=O)N(CN5CCN(C)CC5)C(=O)[C@@H]3[C@@H]42)CC1 do in these assays?
EP2 mod: 8; PGE2 EP2 inh: 53*

What do the screens show for `N#CC[N+]1(Cc2ccccn2)CCCC1`?
EP2 mod: 8; PGE2 EP2 inh: 42*

Results for C=CCc1cccc(/C=N/c2ncccc2O)c1O ?
NPY Y2 blocker: 3; NPY2 pot ag: -1; EP2 mod: 43; NPY Y1 blocker: 0; PGE2 EP2 inh: 9; NPY1 pot ag: 2

Results for O=C(O)c1ccc(NC(=S)NC(=O)c2ccc(-c3ccccc3)cc2)cc1 ?
NPY2 pot ag: -2; EP2 mod: -89; NPY Y1 blocker: 0; PGE2 EP2 inh: 66*; NPY1 pot ag: 8

Results for CN(C)c1ccc(/C=C2\SC(=S)N(Nc3ncc(C(F)(F)F)cc3Cl)C2=O)cc1 ?
NPY Y2 blocker: 5; NPY2 pot ag: -10; EP2 mod: 3; NPY Y1 blocker: 2; PGE2 EP2 inh: 5; NPY1 pot ag: -7

How did Cc1ccc(NC(=O)C2CCN(S(=O)(=O)c3ccc(F)cc3)CC2)cc1 do in these assays?
NPY Y2 blocker: 2; NPY2 pot ag: 105*; EP2 mod: 8; NPY Y1 blocker: -2; PGE2 EP2 inh: 5; NPY1 pot ag: 113*

What do the screens show for `Clc1ccc2c(c1)c1ccccc1n2CN1CCOCC1`?
NPY Y2 blocker: 0; NPY2 pot ag: 8; EP2 mod: 13; NPY Y1 blocker: 0; PGE2 EP2 inh: 7; NPY1 pot ag: 7

How did CN(Cc1ccccc1)C(=S)Nc1cccnc1 do in these assays?
NPY2 pot ag: -1; EP2 mod: -13; NPY Y1 blocker: -2; PGE2 EP2 inh: 3; NPY1 pot ag: -10

Results for O=c1oc2ccccc2c(O)c1/C=N/c1nc(-c2ccc(O)c(O)c2)cs1 ?
EP2 mod: 36; PGE2 EP2 inh: 41*

What do the screens show for `COc1ccc(NC(=S)NCCc2c[nH]c3ccccc23)c(OC)c1`?
NPY Y2 blocker: 1; NPY2 pot ag: -2; EP2 mod: -58; NPY Y1 blocker: -1; PGE2 EP2 inh: 55*; NPY1 pot ag: 27
